From ChEMBL document CHEMBL4680134, “Structural optimization of natural product nordihydroguaretic acid to discover novel analogues as AcrB inhibitors” (Eur J Med Chem, 2020)
Activity calls are given as the source filed them. The calls are words filed in the database; no cut-off is given here.

Key:
[1] = target: T1, Multidrug efflux pump subunit AcrB (Escherichia coli (strain K12)) (UniProt P31224); test: Inhibition of AcrB in Escherichia coli BW25113 assessed as potentiation of erythromycin induced antibacterial activity by measuring erythromycin MIC at 8 ug/ml measured after 18 hrs by checkerboard titration method (reference value: 64 ug/ml); conditions: dose 8.0 µg/ml
T1 sequence (whole entry): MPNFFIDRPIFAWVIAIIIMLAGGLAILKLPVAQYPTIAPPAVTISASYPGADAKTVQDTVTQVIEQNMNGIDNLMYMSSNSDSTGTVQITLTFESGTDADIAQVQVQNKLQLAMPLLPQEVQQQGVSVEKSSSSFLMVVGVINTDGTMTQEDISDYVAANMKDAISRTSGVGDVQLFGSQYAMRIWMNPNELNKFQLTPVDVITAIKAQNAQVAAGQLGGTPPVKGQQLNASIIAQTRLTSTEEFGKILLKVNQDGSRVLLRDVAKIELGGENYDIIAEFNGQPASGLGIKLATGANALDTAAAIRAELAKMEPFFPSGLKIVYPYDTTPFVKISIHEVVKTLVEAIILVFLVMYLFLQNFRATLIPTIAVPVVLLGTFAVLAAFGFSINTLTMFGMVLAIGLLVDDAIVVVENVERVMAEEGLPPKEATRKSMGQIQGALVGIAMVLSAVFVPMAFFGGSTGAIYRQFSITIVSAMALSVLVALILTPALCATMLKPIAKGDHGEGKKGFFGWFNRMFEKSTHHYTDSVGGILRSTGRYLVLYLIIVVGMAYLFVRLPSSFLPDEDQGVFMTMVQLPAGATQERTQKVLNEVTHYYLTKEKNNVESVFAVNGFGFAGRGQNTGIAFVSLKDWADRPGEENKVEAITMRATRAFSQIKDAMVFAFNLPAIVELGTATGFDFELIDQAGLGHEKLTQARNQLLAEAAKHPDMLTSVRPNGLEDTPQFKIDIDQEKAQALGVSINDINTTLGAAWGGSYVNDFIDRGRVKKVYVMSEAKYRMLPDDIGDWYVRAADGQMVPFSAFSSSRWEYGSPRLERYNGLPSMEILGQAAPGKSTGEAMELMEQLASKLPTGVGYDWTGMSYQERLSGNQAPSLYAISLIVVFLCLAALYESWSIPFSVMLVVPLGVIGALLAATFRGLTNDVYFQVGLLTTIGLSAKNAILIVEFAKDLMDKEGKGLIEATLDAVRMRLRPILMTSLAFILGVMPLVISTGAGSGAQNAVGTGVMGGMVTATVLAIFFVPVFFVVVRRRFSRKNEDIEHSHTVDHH

[2] = target: T1, Multidrug efflux pump subunit AcrB (Escherichia coli (strain K12)); test: Inhibition of AcrB in Escherichia coli BW25113 assessed as potentiation of chloramphenicol induced antibacterial activity by measuring chloramphenicol MIC at 8 ug/ml measured after 18 hrs by checkerboard titration method (reference value: 8 ug/ml); conditions: dose 8.0 µg/ml
[3] = target: T1, Multidrug efflux pump subunit AcrB (Escherichia coli (strain K12)); test: Inhibition of AcrB in Escherichia coli BW25113 assessed as potentiation of chloramphenicol induced antibacterial activity by measuring chloramphenicol MIC at 64 ug/ml measured after 18 hrs by checkerboard titration method (reference value: 8 ug/ml); conditions: dose 64.0 µg/ml
[4] = target: T1, Multidrug efflux pump subunit AcrB (Escherichia coli (strain K12)); test: Inhibition of AcrB in Escherichia coli BW25113 assessed as potentiation of rifampicin induced antibacterial activity by measuring rifampicin MIC at 128 ug/ml measured after 18 hrs by checkerboard titration method (reference value: 16 ug/ml); conditions: dose 128.0 µg/ml
[5] = target: T1, Multidrug efflux pump subunit AcrB (Escherichia coli (strain K12)); test: Inhibition of AcrB in Escherichia coli BW25113 assessed as potentiation of levofloxacin induced antibacterial activity by measuring levofloxacin MIC at 8 ug/ml measured after 18 hrs by checkerboard titration method (reference value: 0.06 ug/ml); conditions: dose 8.0 µg/ml
[6] = Growth inhibition of Escherichia coli harboring AcrB deletion mutant at 64 ug/ml after 18 hrs by broth microdilution assay; conditions: dose 64 µg/ml
Summary of the method: (§1)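 MIC determined by 96-well broth microdilution in E. coli BW25113 expressing AcrB ((+)AcrB) and an isogenic acrB-deleted strain ((-)AcrB). Used to set the compound concentrations for synergy testing that produce no direct antibacterial effect.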

[7] = target: T1, Multidrug efflux pump subunit AcrB (Escherichia coli (strain K12)); test: Inhibition of AcrB in Escherichia coli BW25113 assessed as potentiation of rifampicin induced antibacterial activity by measuring rifampicin MIC at 8 ug/ml measured after 18 hrs by checkerboard titration method (reference value: 16 ug/ml); conditions: dose 8.0 µg/ml
[8] = target: T1, Multidrug efflux pump subunit AcrB (Escherichia coli (strain K12)); test: Inhibition of AcrB in Escherichia coli BW25113 assessed as potentiation of erythromycin induced antibacterial activity by measuring erythromycin MIC at 64 ug/ml measured after 18 hrs by checkerboard titration method (reference value: 64 ug/ml); conditions: dose 64.0 µg/ml
[9] = target: T1, Multidrug efflux pump subunit AcrB (Escherichia coli (strain K12)); test: Inhibition of AcrB in Escherichia coli BW25113 assessed as potentiation of tetraphenylphosphonium induced antibacterial activity by measuring tetraphenylphosphonium MIC at 8 ug/ml measured after 18 hrs by checkerboard titration method (reference value: 1024 ug/ml); conditions: dose 8.0 µg/ml
[10] = target: T1, Multidrug efflux pump subunit AcrB (Escherichia coli (strain K12)); test: Inhibition of AcrB in Escherichia coli BW25113 assessed as potentiation of chloramphenicol induced antibacterial activity by measuring chloramphenicol MIC at 32 ug/ml measured after 18 hrs by checkerboard titration method (reference value: 8 ug/ml); conditions: dose 32.0 µg/ml
[11] = target: T1, Multidrug efflux pump subunit AcrB (Escherichia coli (strain K12)); test: Inhibition of AcrB in Escherichia coli BW25113 assessed as potentiation of levofloxacin induced antibacterial activity by measuring levofloxacin MIC at 32 ug/ml measured after 18 hrs by checkerboard titration method (reference value: 0.06 ug/ml); conditions: dose 32.0 µg/ml
[12] = Growth inhibition of Escherichia coli BW25113 expressing AcrB at 512 ug/ml after 18 hrs by broth microdilution assay; conditions: dose 512 µg/ml; summary of the method: as §1
[13] = target: T1, Multidrug efflux pump subunit AcrB (Escherichia coli (strain K12)); test: Inhibition of AcrB in Escherichia coli BW25113 assessed as reduction in glucose-induced nile red efflux at 500 uM preincubated for 15 mins followed by nile red addition and incubated for 3 hrs in shaker in presence of CCCP by fluorimetric analysis; conditions: time 195.0 min
Summary of the method: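 Wild-type E. coli cells with active AcrB were preloaded with Nile Red, with or without compound, before fluorescence recording began. At 100 sec, 0.2% glucose was added to re-energize the cells and trigger efflux, which was followed by fluorometry. An acrB-deleted isogenic strain served as the maximum-accumulation (no-efflux) reference. Triplicate experiments used different cell batches.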

[14] = target: T1, Multidrug efflux pump subunit AcrB (Escherichia coli (strain K12)); test: Inhibition of AcrB in Escherichia coli BW25113 assessed as potentiation of rifampicin induced antibacterial activity by measuring rifampicin MIC at 256 ug/ml measured after 18 hrs by checkerboard titration method (reference value: 16 ug/ml); conditions: dose 256.0 µg/ml
[15] = target: T1, Multidrug efflux pump subunit AcrB (Escherichia coli (strain K12)); test: Inhibition of AcrB in Escherichia coli BW25113 assessed as reduction in glucose-induced nile red efflux at 50 to 100 uM preincubated for 15 mins followed by nile red addition and incubated for 3 hrs in shaker in presence of CCCP by fluorimetric analysis; conditions: dose 50-100 µM, time 195.0 min
Summary of the method: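 Whole-cell efflux: wild-type and ΔAcrB cells preloaded with Nile Red, with or without compound, before fluorescence readings. Efflux triggered at 100 s with 0.2% glucose and followed by fluorometry. The ΔAcrB strain marks maximal accumulation. Triplicate experiments with different cell batches.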

SMILES | MIC [1] [µg/mL] | MIC [2] [µg/mL] | MIC [3] [µg/mL] | MIC [4] [µg/mL] | MIC [5] [µg/mL] | growth inhibition (GI) [6] | MIC [7] [µg/mL] | MIC [8] [µg/mL] | MIC [9] [µg/mL] | MIC [10] [µg/mL] | MIC [11] [µg/mL] | growth inhibition (GI) [12] | inhibition [13] | MIC [14] [µg/mL] | inhibition [15]
O=C(NCCc1ccc(O)c(O)c1)c1cc(O)c(O)c(O)c1 | 32 | 4 | 4 | 16 | 0.06 | Non-Toxic | 16 | 16 | 1020 | 4 | 0.03 | Non-Toxic | Active | – | –
Oc1ccc(CCCc2ccc(O)c(O)c2)cc1O | – | – | 8 | 16 | – | Non-Toxic | – | 32 | – | 8 | 0.06 | Non-Toxic | Active | 16 | –
Cc1ccc(C(=O)NCCc2ccc(O)c(O)c2)cc1 | 64 | 8 | – | 16 | 0.06 | – | 16 | – | 1020 | 8 | 0.06 | – | – | – | Active
C[C@H](Cc1ccc(O)c(O)c1)[C@@H](C)Cc1ccc(O)c(O)c1 [MASOPROCOL] | – | – | 8 | 16 | – | – | – | 64 | – | 8 | 0.06 | – | – | 16 | Active
O=C(NCCc1ccc(O)c(O)c1)c1ccc(O)c(O)c1 | 64 | 8 | 2 | 16 | 0.06 | Non-Toxic | 16 | 32 | 1020 | 4 | 0.06 | Non-Toxic | – | – | –
Oc1ccc(CCCCCCCc2ccc(O)c(O)c2)cc1O | – | – | 8 | 16 | – | Non-Toxic | – | 64 | – | 8 | 0.06 | Non-Toxic | – | 16 | –
Oc1ccc(CCCCCCc2ccc(O)c(O)c2)cc1O | – | – | 8 | 16 | – | Non-Toxic | – | 64 | – | 8 | 0.06 | Non-Toxic | – | 16 | Active
O=C(NCCc1ccc(O)c(O)c1)c1ccccc1O | 64 | 8 | 8 | 16 | 0.06 | Non-Toxic | 16 | 64 | 1020 | 8 | 0.03 | Non-Toxic | – | – | –
O=C(NCCc1ccc(O)c(O)c1)c1ccc(C(F)(F)F)cc1 | 64 | 8 | 8 | 16 | 0.06 | Non-Toxic | 16 | 64 | 1020 | 8 | 0.06 | Non-Toxic | – | – | –
O=C(NCCc1ccc(O)c(O)c1)c1ccc(Br)cc1 | 64 | 8 | 8 | 16 | 0.06 | Non-Toxic | 16 | 64 | 1020 | 8 | 0.06 | Non-Toxic | – | – | –
Oc1ccc(CCCCc2ccc(Br)cc2)cc1O | – | – | 8 | 16 | – | Non-Toxic | – | 64 | – | 8 | 0.06 | Non-Toxic | – | 16 | Active
Nc1cc(N)cc(C(=O)NCCc2ccc(O)c(O)c2)c1 | 64 | 8 | 8 | 16 | 0.06 | Non-Toxic | 16 | 32 | 512 | 8 | 0.06 | Non-Toxic | – | – | –
Oc1ccc(CCCCc2ccc(Cl)cc2)cc1O | – | – | 16 | 16 | – | Non-Toxic | – | 64 | – | 16 | 0.06 | Non-Toxic | – | 16 | Active
Oc1ccc(CCCCc2ccccc2O)cc1O | – | – | 4 | 16 | – | Non-Toxic | – | 64 | – | 4 | 0.06 | Non-Toxic | Active | 16 | –
Oc1ccc(CCCCCc2ccc(O)c(O)c2)cc1O | – | – | 8 | 16 | – | – | – | 64 | – | 8 | 0.06 | Non-Toxic | – | 16 | –
Oc1ccc(CCCCc2ccc(O)c(O)c2)cc1O | – | – | 8 | 16 | – | Non-Toxic | – | 64 | – | 8 | 0.06 | Non-Toxic | – | 16 | –
Oc1ccc(CCCCc2cc3cccc4ccc5cccc2c5c43)cc1O | – | – | 8 | 16 | – | Non-Toxic | – | 32 | – | 8 | 0.06 | Non-Toxic | – | 16 | Active
Oc1ccc(CCCCc2cc(O)c(O)c(O)c2)cc1O | – | – | 8 | 16 | – | Non-Toxic | – | 32 | – | 8 | 0.06 | Non-Toxic | Active | 16 | –
